What was measured:
[1] = tested on: HCT-116; assay: Tested for HCT116 cell growth as percentage of control after 72 hr at 1 uM; conditions: Homo sapiens, HCT-116, 72 h
[2] = tested on: HCT-116; assay: Tested for HCT116 cell growth as percentage of control after 48 hr at 0.1 uM; conditions: Homo sapiens, HCT-116, 48 h
[3] = tested on: HCT-116; assay: Tested for HCT116 cell growth as percentage of control after 72 hr at 10 uM; conditions: Homo sapiens, HCT-116, 72 h
[4] = tested on: HCT-116; assay: Tested for HCT116 cell growth as percentage of control after 24 hr at 100 uM; conditions: Homo sapiens, HCT-116, 24 h
[5] = tested on: HCT-116; assay: Tested for percentage inhibition of HCT116 cell growth after 72 hr at 100 uM, (p<0.05); type: functional; conditions: Homo sapiens, HCT-116, 72 h; values are per cent of control
Outline: (§1)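 HCT116 cells grown in DMEM with 2 mM L-glutamine, penicillin/streptomycin, nonessential amino acids, 10% heat-inactivated FBS, 37 °C, 5% CO2. Seeded at 500 cells/well, 72 h later refed with serum-containing medium plus DMSO vehicle or agent. CellTiter96 read-out at 24, 48 or 72 h of treatment, expressed as % of DMSO-treated cells. Mean ± SEM, n = 3-5. Student's t-test, significance p < 0.05.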

[6] = tested on: HCT-116; assay: Tested for HCT116 cell growth as percentage of control after 24 hr at 10 uM; conditions: Homo sapiens, HCT-116, 24 h
[7] = tested on: HCT-116; assay: Tested for percentage inhibition of HCT116 cell growth after 24 hr at 0.1 uM; type: functional; conditions: Homo sapiens, HCT-116, 24 h; values are per cent of control
Outline: as §1

[8] = tested on: HCT-116; assay: Tested for percentage inhibition of HCT116 cell growth after 72 hr at 0.1 uM, (p<0.05); type: functional; conditions: Homo sapiens, HCT-116, 72 h; values are per cent of control
Outline: as §1

[9] = tested on: HCT-116; assay: Tested for percentage inhibition of HCT116 cell growth after 24 hr at 1 uM; type: functional; conditions: Homo sapiens, HCT-116, 24 h; values are per cent of control
Outline: as §1

[10] = tested on: HCT-116; assay: Tested for percentage inhibition of HCT116 cell growth after 48 hr at 1 uM; type: functional; conditions: Homo sapiens, HCT-116, 48 h; values are per cent of control
Outline: as §1

[11] = tested on: HCT-116; assay: Tested for percentage inhibition of HCT116 cell growth after 48 hr at 10 uM; type: functional; conditions: Homo sapiens, HCT-116, 48 h; values are per cent of control
Outline: as §1

[12] = tested on: HCT-116; assay: Tested for percentage inhibition of HCT116 cell growth after 48 hr at 100 uM, (p<0.05); type: functional; conditions: Homo sapiens, HCT-116, 48 h; values are per cent of control
Outline: as §1

[13] = tested on: HCT-116; assay: Tested for HCT116 cell growth as percentage of control after 48 hr at 100 uM, (p<0.005); conditions: Homo sapiens, HCT-116, 48 h
[14] = tested on: HCT-116; assay: Tested for HCT116 cell growth as percentage of control after 24 hr at 10 uM; conditions: Homo sapiens, HCT-116, 24 h; remark: listed apart in the source
[15] = tested on: HCT-116; assay: Tested for percentage inhibition of HCT116 cell growth after 72 hr at 0.1 uM; type: functional; conditions: Homo sapiens, HCT-116, 72 h; values are per cent of control
Outline: as §1

Nc1nc(O)c2sc3[nH]cnc3c2n1
growth, % of control at 1 µM [1]: 117%
growth, % of control at 0.1 µM [2]: 96.8%
growth (% of control) at 10 µM [3]: 99.5%
growth, % of control at 100 µM [4]: 75.8%
growth, % of control at 100 µM [5]: 76.1%
growth (% of control) at 10 µM [6]: 93.2%
growth, % of control at 0.1 µM [7]: 98.7%
growth, % of control at 0.1 µM [8]: 107%
growth, % of control at 1 µM [9]: 96.7%
growth, % of control at 1 µM [10]: 95.9%
growth (% of control) at 10 µM [11]: 85%
growth, % of control at 100 µM [12]: 77%

Nc1ncnc2c1sc1nc[nH]c12
growth, % of control at 100 µM [13]: 71.5%
growth, % of control at 1 µM [1]: 96.1%
growth, % of control at 0.1 µM [2]: 105%
growth (% of control) at 10 µM [3]: 93.8%
growth (% of control) at 10 µM [14]: 105%
growth, % of control at 100 µM [4]: 82%
growth, % of control at 100 µM [5]: 51.5%
growth, % of control at 0.1 µM [15]: 101%
growth, % of control at 0.1 µM [7]: 96.1%
growth, % of control at 1 µM [9]: 107%
growth, % of control at 1 µM [10]: 98.3%
growth (% of control) at 10 µM [11]: 105%
